This is an account of results in paper PMC5615155 (Toxicology Reports, 2017).

A value given as a limit tells only on which side of the number the result lay.

For one data set, the target named is CYP3A4 (Homo sapiens, UniProt P08684). The data set is described as follows: CYP inhibition, spectrofluorimetric. It counts as biochemical. The conditions noted are these: recombinant human CYP3A4 expressed in insect Sf9 cells. The essentials:
(§1)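 Inhibition was assayed with recombinant human CYP isoforms expressed in insect Sf9 cells. Turnover of spectrofluorimetric substrates was read by fluorescence. Test compound was tested at a single concentration of 10 μM.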

The next data set addresses CYP2D6 (Homo sapiens, UniProt P10635). Nature of the data set: CYP inhibition, spectrofluorimetric. It counts as biochemical. The following applies: recombinant human CYP2D6 expressed in insect Sf9 cells. Put shortly: as §1

Sequence of CYP2D6 (P10635 whole entry): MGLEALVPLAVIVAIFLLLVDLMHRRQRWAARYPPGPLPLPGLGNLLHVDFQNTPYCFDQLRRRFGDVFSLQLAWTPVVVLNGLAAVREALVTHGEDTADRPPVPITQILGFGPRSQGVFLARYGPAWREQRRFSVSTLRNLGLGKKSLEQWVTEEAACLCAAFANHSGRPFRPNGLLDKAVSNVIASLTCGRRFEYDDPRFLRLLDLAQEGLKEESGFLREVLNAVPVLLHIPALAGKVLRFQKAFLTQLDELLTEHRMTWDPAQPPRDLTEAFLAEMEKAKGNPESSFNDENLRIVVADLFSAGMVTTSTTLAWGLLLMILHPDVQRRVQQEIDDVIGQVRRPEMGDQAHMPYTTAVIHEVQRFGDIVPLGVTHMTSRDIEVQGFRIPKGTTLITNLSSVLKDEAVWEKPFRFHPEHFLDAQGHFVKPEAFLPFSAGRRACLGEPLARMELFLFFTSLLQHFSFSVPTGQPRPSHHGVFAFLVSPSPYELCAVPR
Sequence of CYP3A4 (P08684 whole entry, canonical isoform): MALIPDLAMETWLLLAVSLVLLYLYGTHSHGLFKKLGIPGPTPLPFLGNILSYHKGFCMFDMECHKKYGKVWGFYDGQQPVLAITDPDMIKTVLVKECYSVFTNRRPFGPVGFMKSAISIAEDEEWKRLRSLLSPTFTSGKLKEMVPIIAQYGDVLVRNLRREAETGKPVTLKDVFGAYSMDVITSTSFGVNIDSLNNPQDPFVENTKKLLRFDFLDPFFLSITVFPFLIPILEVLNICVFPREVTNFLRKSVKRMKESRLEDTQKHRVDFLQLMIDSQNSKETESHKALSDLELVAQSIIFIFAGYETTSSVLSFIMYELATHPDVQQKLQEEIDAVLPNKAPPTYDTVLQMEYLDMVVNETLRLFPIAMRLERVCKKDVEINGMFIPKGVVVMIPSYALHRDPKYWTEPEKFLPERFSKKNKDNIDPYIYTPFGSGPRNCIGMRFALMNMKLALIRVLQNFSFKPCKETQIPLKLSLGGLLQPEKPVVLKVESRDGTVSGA

The term inhibition denotes the drop in the measured response relative to a control, in per cent. On to `Cc1cc(C(=O)NC(C)(C)COc2cccc3c2C(N)=NS(=O)(=O)N3)cc(C)n1` [S2218, N-(1-((4-amino-2,2-dioxido-1H-benzo[c][1,2,6]thiadiazin-5-yl)oxy)-2-methylpropan-2-yl)-2,6-dimethylisonicotinamide], for which the inhibition at 10 μM on CYP3A4 and on CYP2D6 was ≤ 7% throughout.
